A selection: hits, their analogues and other compounds. The true share with any hit is near 1.3%.
LYPLA2 counter: LYPLA2 inhibitors, primary screen, counter-screen for PME1 inhibitor project, biochemical, fluorescence polarization, FP-Rh probe ABPP | inhibition, % at 5.9 µM | AID 2177, 2009 | recombinant LYPLA2 | 320,000 compounds, 0.38% hits | Acyl-protein thioesterase 2 (Homo sapiens), O95372;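 active = inhibition above the screen-wide mean plus 3 SD, limit set per campaign, cut at about 26% in these data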;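 note: 0% = LYPLA2 with DMSO and 100% = wells lacking LYPLA2 enzyme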
Target sequence (O95372 whole entry, looked up): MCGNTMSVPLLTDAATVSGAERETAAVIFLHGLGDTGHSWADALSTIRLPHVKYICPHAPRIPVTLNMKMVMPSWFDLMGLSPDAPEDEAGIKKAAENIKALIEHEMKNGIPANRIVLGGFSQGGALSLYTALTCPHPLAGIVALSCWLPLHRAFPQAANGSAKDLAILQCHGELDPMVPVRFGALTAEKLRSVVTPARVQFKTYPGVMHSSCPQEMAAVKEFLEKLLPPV
PME-1 inh: PME-1 inhibitors via competitive probe labeling, primary screen, biochemical, fluorescence polarization, FP-Rh probe, HTS; 320,000 compounds, 0.53% hits; recombinant PME-1; Protein phosphatase methylesterase 1 (Homo sapiens), Q9Y570; inhibition, % at 5.9 µM; AID 2130, 2009;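 active = inhibition above the campaign mean of all compounds plus 3 SD, cut at about 26% in these data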;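 note: competitive labeling of PME-1 active site by serine hydrolase directed probe; 0% = PME-1 with DMSO and 100% = wells lacking PME-1 enzyme; inhibitors block probe labeling so polarization falls and inhibition rises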
Target sequence (Q9Y570 whole entry, looked up): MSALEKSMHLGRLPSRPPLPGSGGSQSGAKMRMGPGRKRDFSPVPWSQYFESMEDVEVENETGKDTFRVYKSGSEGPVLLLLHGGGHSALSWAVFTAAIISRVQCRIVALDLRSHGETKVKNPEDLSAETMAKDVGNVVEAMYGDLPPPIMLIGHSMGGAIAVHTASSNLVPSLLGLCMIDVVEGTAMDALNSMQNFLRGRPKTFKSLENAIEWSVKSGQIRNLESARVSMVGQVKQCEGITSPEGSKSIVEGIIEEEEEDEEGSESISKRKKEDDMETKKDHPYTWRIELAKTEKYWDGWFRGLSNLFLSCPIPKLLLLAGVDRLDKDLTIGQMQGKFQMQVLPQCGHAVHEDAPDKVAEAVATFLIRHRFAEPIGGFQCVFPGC
RBBP9 inh: human RBBP9 inhibitors, primary screen, biochemical, fluorescence polarization, FP-Rh probe, HTS; AID 1515, 2009; recombinant RBBP9; inhibition, % at 7.94 µM; 220,000 compounds, 0.2% hits; Serine hydrolase RBBP9 (Homo sapiens), O75884;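 active = inhibition above the campaign mean of all tested compounds plus 3 SD, cut at about 14% in these data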;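 note: plate controls were DMSO wells with RBBP9 for no effect and wells lacking RBBP9 protein for full effect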
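System: RBBP9 protein / Quantity: 2.5 µM RBBP9 dispensing solution, before mixing / Also added: Serine-hydrolase probe FP-Rh, 375 nM pre-mixing / Dosing: 7.94 µM single dose, 0.794% DMSO / Timing: enzyme-compound preincubation 30 min, then probe labeling 45 min, 25 °C / Signal: FP readout at 525/598 nm / Controls: DMSO-treated enzyme wells and wells lacking RBBP9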
LYPLA1 inh: LYPLA1 inhibitors, primary screen, counter-screen for PME1 inhibitor project, biochemical, fluorescence polarization, FP-Rh probe ABPP. Acyl-protein thioesterase 1 (Homo sapiens), O75608. recombinant LYPLA1. inhibition, % at 5.9 µM. 320,000 compounds, 0.16% hits;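 active = inhibition above the mean of all tested compounds plus 3 SD, set per campaign, cut at about 14% in these data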;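 note: inhibitors block serine hydrolase probe labeling of LYPLA1 so polarization falls; 0% = enzyme with DMSO and 100% = wells lacking LYPLA1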
PAD4 FP inh: human PAD4 inhibitors, primary screen, biochemical, fluorescence polarization, 1536-well format. Protein-arginine deiminase type-4 (Homo sapiens), Q9UM07. recombinant PAD4, RCA probe fluorescence polarization. inhibition, % at 6.36 µM. 330,000 compounds, 0.41% hits. AID 485272, 2010;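 active = percent inhibition above a cutoff equal to the mean of all tested compounds plus 3 SD, cut at about 15% in these data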;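 note: 0% = PAD4 with RCA probe and DMSO and 100% = probe without PAD4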
Fam108B inh: mouse Fam108B serine hydrolase inhibitors, primary screen, counter-screen for RBBP9 inhibitor project, biochemical, fluorescence polarization. recombinant Fam108B, FP-Rh probe fluorescence polarization. inhibition, % at 9.51 µM. 300,000 compounds, 0.33% hits;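 active = inhibition above the screen mean inhibition plus 3 SD, computed separately per campaign, cut at about 18% in these data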;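 note: inhibitors lower polarization as less probe binds the enzyme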
PAD4 FP conf: human PAD4 inhibitors, confirmation, biochemical, fluorescence polarization; shares compounds with PAD4 FP inh; recombinant PAD4, RCA probe fluorescence polarization; inhibition, % at 6.36 µM; 1,200 compounds, 28% hits;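 active = mean inhibition across replicates above the hit cutoff set by the earlier primary screen, cut at about 15% in these data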;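 note: inhibitors block active-site labeling by the probe so polarization falls; 0% = PAD4 with probe and DMSO and 100% = probe without PAD4 enzyme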
* marks the source's active call; other numbers are inactive results; nt = not tested or not shown.

SMILES	LYPLA2 counter	PME-1 inh	RBBP9 inh	LYPLA1 inh	PAD4 FP inh	Fam108B inh	PAD4 FP conf
Cc1cccc(NC(=S)NCc2ccc3c(c2)cc(C)n3C)c1C	1.7	-1.6	-3.7	-0.5	19.5*	1.5	-3.5
CCN(c1ccccc1)S(=O)(=O)c1ccc(OC)c(NC(=O)Cc2ccc(F)cc2)c1	-12.0	0.2	nt	-10.5	-8.0	nt	nt
O=[N+]([O-])c1c(Nc2ccc(O)cc2)cc(Cl)c2nonc12	18.9	21.1	nt	4.7	21.8*	3.7	10.8
Cc1ccc(C2C(C#N)=C(N)Oc3n[nH]c(-c4cccs4)c32)cc1 (configuration not stated)	2.6	-2.1	-8.3	0.3	40.9*	0.7	-11.9
CC(C)CC(NC(=O)OC(C)(C)C)C(=O)O (configuration not stated)	-2.3	-4.2	-14.0	-2.2	-6.0	2.6	nt
CC(NC(=O)c1ccccc1NC(=O)CN1CCc2ccccc2C1)c1ccccc1 (configuration not stated)	-15.3	-7.1	nt	-10.8	-7.2	-6.0	nt
CCc1cc(SC#N)cc(CC)c1NC(=O)CCl	2.1	-2.1	-6.9	3.1	16.0*	6.8	-3.9
CC1=NN(c2ccc(F)cc2)C(=O)C1C(c1cccc(O)c1)c1c(C)[nH]n(-c2ccc(F)cc2)c1=O (configuration not stated)	4.3	-2.9	3.8	-1.2	68.7*	9.5	-8.4
O=C(O)c1ccccc1Nc1cc(Cl)c2nonc2c1[N+](=O)[O-]	-1.5	-0.1	nt	-2.5	-1.3	1.2	nt
CN1C(=O)CC(C(=O)Nc2ccc(F)cc2)SC1=Nc1ccc2c(c1)OCO2 (configuration not stated)	8.8	-2.9	2.3	-1.5	2.7	2.9	nt
Cc1cc(C(=O)NCC23CC4CC(CC(C4)C2)C3)c(C)o1	-3.3	-1.3	-5.3	0.4	-4.2	3.6	nt
CN(C)CCCNc1cn[nH]c(=O)c1Cl	-2.1	2.2	-1.3	-1.7	60.4*	-2.8	3.0
Cc1[nH]c2ccccc2c1C(C#N)(C#N)C1C(=O)c2ccccc2C1=O	10.0	1.1	-2.8	-1.3	37.4*	12.0	-1.0
COc1ccc(/C=C2/C(=O)N(c3ccccc3)N=C2C)cc1	-0.7	-1.2	nt	-0.1	57.5*	4.6	2.7
O=C(O)CSc1c2ccccc2cc2ccccc12	1.1	2.3	nt	0.7	23.4*	5.7	20.5*
COc1cccc(/C=C2\Oc3ccc(O)cc3C2=O)c1O	-1.2	5.6	nt	-0.3	15.7*	4.9	4.8
CCN1C=C(Cc2ccccc2C)C2=C(C1)C(c1ccccc1C)C(C#N)=C(N)O2 (configuration not stated)	-8.7	-4.3	-4.4	-2.4	17.3*	-13.2	6.8
Cc1ccc(C(=O)NCc2ccc(Cl)cc2)cc1S(=O)(=O)N1CCCCC1	0.7	6.4	nt	-1.1	-0.7	nt	nt
CCN(Cc1ccncc1)C(=O)c1cc(COc2c(C)cccc2C)on1	5.8	3.1	nt	0.5	3.3	5.1	nt
Cc1cccc(NC(=S)Nc2ccc(N3CCOCC3)cc2)c1C	-7.6	0.1	-9.0	1.1	23.1*	0.3	3.4
CC(C)Cn1c(N)c(C(=O)NCCN2CCOCC2)c2nc3ccccc3nc21	3.0	6.1	3.3	1.1	-4.3	0.7	nt
COc1ccc(CCNCC(=O)Nc2ccccc2C(F)(F)F)cc1	-3.6	-2.3	-0.9	-1.8	-3.7	-5.6	nt
C=CCN(C(=O)c1csnn1)C(C(=O)NCc1ccc(F)cc1)c1ccc(F)cc1 (configuration not stated)	7.3	-7.5	nt	5.9	15.1*	1.2	-6.8
CCC(=O)Nc1ccccc1C(=O)C(=O)Nc1ccccc1	4.1	-2.0	-7.7	-0.8	19.9*	3.1	-0.5
Nc1nonc1-n1nnc(C(=O)N/N=C/c2cccnc2)c1CSC1=NCCS1	-7.9	-0.2	-0.6	0.4	35.2*	-8.1	10.0
SMILES	LYPLA2 counter	PME-1 inh	RBBP9 inh	LYPLA1 inh	PAD4 FP inh	Fam108B inh	PAD4 FP conf
COc1ccc(NC(=O)CN(C)C(=O)CNC(=O)c2ccc(C)s2)cc1	3.0	-2.1	nt	-1.4	-0.3	-3.8	nt
CC1=C(C(=O)Nc2ccc(C(=O)NC(C)c3ccccc3)cc2)SCCO1 (configuration not stated)	5.5	5.8	nt	2.2	-0.2	1.6	nt
CC1=NN(c2ccccc2)C(=O)/C1=C/c1cccc(C)c1	2.1	-0.6	nt	-4.8	55.6*	3.3	1.0
Cc1nnc(N/N=C/c2c(Cl)cccc2Cl)n1N	0.4	-2.3	8.4	-2.5	33.3*	1.9	7.5
CCOC(=O)c1c(N2C(=O)CC(Sc3ccccc3C(=O)O)C2=O)sc(C)c1C (configuration not stated)	-1.0	5.7	-1.1	2.1	16.9*	-0.7	14.6
COCCCNC(=O)C(C#N)c1nc2ccccc2nc1N1CCCC1 (configuration not stated)	0.7	-7.3	-2.1	0.8	-8.2	-3.7	nt
Cc1ccc(CNC(=O)c2ccc(C)c(S(=O)(=O)N3CCCCC3)c2)cc1	2.4	9.8	nt	-0.1	105.0*	nt	10.3
O=C(NC1=C(NC2CCS(=O)(=O)C2)C(=O)c2ccccc2C1=O)c1ccccc1 (configuration not stated)	4.2	5.8	-1.6	2.4	26.3*	1.6	22.0*
Cc1ccc(C(=O)N2CCC(C)CC2)cc1NC1=NC2CS(=O)(=O)CC2S1 (configuration not stated)	5.9	1.5	nt	0.1	3.3	4.3	nt
O=C(O)c1cc(N/N=C/c2ccc3c(c2)OCO3)ccc1Cl	3.5	8.5	2.8	2.5	-1.6	-1.6	nt
CN(c1ccccc1)c1ccc(/C=N/N2CCOCC2)cc1	2.0	3.5	-2.6	0.3	-4.1	4.6	nt
CCn1c(CSc2nnc(-c3ccoc3C)n2C)nc2cc(S(=O)(=O)N(C)C)ccc21	7.7	-1.9	1.1	-0.8	31.8*	3.5	14.6
CCCCC(=O)NC1(C(F)(F)F)NC(=O)N(C)C1=O (configuration not stated)	2.6	-0.1	-1.0	0.3	-1.8	-7.7	nt
CN(C(=O)COC(=O)c1cccc(S(=O)(=O)N2CCCCC2)c1)C1CCS(=O)(=O)C1 (configuration not stated)	0.1	-1.8	nt	2.7	-1.4	1.6	nt
O=C(COc1ccccc1[N+](=O)[O-])N/N=C/c1ccc(O)c([N+](=O)[O-])c1	-16.6	0.8	-6.2	-3.6	-70.0	-8.5	nt
COC(=O)c1cccc(NC(=O)CCc2c(C)noc2C)c1	0.3	1.8	nt	-2.1	31.4*	nt	-0.2
COc1ccc(CN(CC2CCC(C(=O)O)CC2)C(=S)Nc2cccc(C)c2)cc1 (configuration not stated)	-1.1	-0.6	-5.5	0.7	3.7	3.6	nt
CCOc1ccc(N=C/C=C/c2ccccc2)c(O)c1	3.8	58.4*	-5.1	2.5	26.2*	2.0	-2.2
O=C(N/N=C1\C/C(=N\NC(=O)c2ccncc2)c2ccccc21)c1ccncc1	1.0	-2.3	-1.1	-4.8	43.6*	17.8	-15.2
